Experimental data reported in ChEMBL document CHEMBL5360548, “Fatty acids as molecular carriers in cleavable antifungal conjugates” (Eur J Med Chem, 2023).
≈ marks a conversion by molar mass, not a printed value. Calls of active or inactive are those of the source. No cut-off for these calls is given here.

Experiments:
Candida albicans [1] = assay: Antifungal activity Candida albicans ATCC 10231 at 512 ug/ml by two-fold dilution method; assay type: functional, organism-based; details: dose 512.0 µg/ml
Procedure, shortened: (§1)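 Serial two-fold broth microdilution MIC per CLSI M27-A3, in RPMI-1640 without bicarbonate, with L-glutamine, 2% glucose and 3.45% MOPS, pH 7.0. Conjugates tested at 512–1 µg mL-1, 5-FC at 64–0.125 µg mL-1. Strains maintained at 30 °C in YPD medium and stored on YPD agar.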

Diutina rugosa = assay: Antifungal activity Candida rugosa DSM 2031 by two-fold dilution method; assay type: functional; procedure, shortened: as §1
[2] = tested on: Meyerozyma guilliermondii; assay: Antifungal activity Candida guilliermondii DSM 11947 by two-fold dilution method; assay type: functional; procedure, shortened: as §1
Candida albicans [3] = assay: Antifungal activity Candida albicans ATCC 10231 by two-fold dilution method; assay type: functional; procedure, shortened: as §1
Nakaseomyces glabratus = assay: Antifungal activity Candida glabrata DSM 11226 by two-fold dilution method; assay type: functional; procedure, shortened: as §1
Pichia kudriavzevii = assay: Antifungal activity Candida krusei DSM 6128 by two-fold dilution method; assay type: functional; procedure, shortened: as §1
Kluyveromyces marxianus = assay: Antifungal activity Candida pseudotropicalis KKP 324 by two-fold dilution method; assay type: functional; procedure, shortened: as §1
Debaryomyces hansenii = assay: Antifungal activity Candida famata DSM 3428 by two-fold dilution method; assay type: functional; procedure, shortened: as §1
Candida parapsilosis = assay: Antifungal activity Candida parapsilosis DSM 5784 by two-fold dilution method; assay type: functional; details: Lodderomyces parapsilosis; procedure, shortened: as §1
[4] = Induction of hemolysis in human RBC at upto 200 ug/ml incubated for 30 mins by absorbance based microplate reader analysis relative to control; assay type: toxicity, cell-based, Erythrocyte; details: human red blood cells (erythrocytes), up to 200 µg/mL
Procedure, shortened: (§2)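 Human erythrocytes at 2 × 10^7 cells mL-1 in saline, exposed to two-fold dilutions from DMSO stocks (final 200–0.4 µg mL-1), 37 °C, 30 min, then centrifuged. Hemoglobin in supernatant read at A540. Percent hemolysis scaled between DMSO (0%) and Triton X-100 (100%) controls. EH50 interpolated as the concentration giving 50% of the positive-control A540.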

[5] = Drug localization in cytoplasm of Candida cells measured after 1 hr by confocal microscopy based analysis; assay type: ADME, cell-based
Procedure, shortened: (§3)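 Candida from overnight YPD culture were washed, grown in RPMI-1640 at 30 °C with shaking from OD660 0.1 to 0.3, then resuspended in PBS to OD660 0.2. Fluorescent conjugate added to 50 µg mL-1 final and incubated at 30 °C, 150 rpm. Samples taken over time, washed 4× in PBS, imaged by confocal microscopy (ex 438, em 527 nm).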

[6] = Drug uptake in Candida glabrata cells assessed as increase in number of cells emitting green fluorescence measured after 10 to 30 mins by fluorescence based analysis; assay type: ADME, cell-based; details: nakaseomyces glabratus; time 10-30 min; procedure, shortened: as §3
[7] = Induction of hemolysis in human RBC incubated for 30 mins by absorbance based microplate reader analysis; assay type: toxicity, cell-based, Erythrocyte; details: human red blood cells (erythrocytes); procedure, shortened: as §2

| MIC (Diutina rugosa) [µg/mL] | MIC [2] [µg/mL] | MIC (Candida albicans [3]) [µg/mL] | MIC (Nakaseomyces glabratus) [µg/mL] | MIC (Pichia kudriavzevii) [µg/mL] | MIC (Kluyveromyces marxianus) [µg/mL] | MIC (Debaryomyces hansenii) [µg/mL] | MIC (Candida parapsilosis) [µg/mL] | Drug uptake [5] | Drug uptake [6] | Compound | Activity (Candida albicans [1]) | hemolysis at 0.5 h [4] [%] | HC50 at 0.5 h [7] [µg/mL] |
| --- | --- | --- | --- | --- | --- | --- | --- | --- | --- | --- | --- | --- | --- |
| 16 (≈ 31 µM) | 8 (≈ 15.5 µM) | 8 (≈ 15.5 µM) | 4 (≈ 7.76 µM) | 256 (≈ 496 µM) | 64 (≈ 124 µM) | 4 (≈ 7.76 µM) | 4 (≈ 7.76 µM) |  |  | CCCCCCCCCCCC(=O)Oc1cc(C)cc(C)c1C(C)(C)CC(=O)Oc1ncc(F)c(N)n1 |  | < 5 |  |
| 32 (≈ 85.2 µM) | 16 (≈ 42.6 µM) | 16 (≈ 42.6 µM) | 8 (≈ 21.3 µM) | > 512 | 64 (≈ 170 µM) | 8 (≈ 21.3 µM) | 4 (≈ 10.7 µM) |  |  | CC(=O)Oc1cc(C)cc(C)c1C(C)(C)CC(=O)Oc1ncc(F)c(N)n1 |  | < 5 |  |
| > 512 | 256 (≈ 427 µM) | 128 (≈ 213 µM) | 32 (≈ 53.3 µM) | > 512 | 512 (≈ 854 µM) | 256 (≈ 427 µM) | 128 (≈ 213 µM) |  |  | CCCCCCCCCCCCCCCCCC(=O)Oc1cc(C)cc(C)c1C(C)(C)CC(=O)Oc1ncc(F)c(N)n1 |  | < 5 |  |
| 16 (≈ 29.4 µM) | 8 (≈ 14.7 µM) | 4 (≈ 7.36 µM) | 2 (≈ 3.68 µM) | 512 (≈ 942 µM) | 32 (≈ 58.9 µM) | 4 (≈ 7.36 µM) | 4 (≈ 7.36 µM) |  |  | CCCCCCCCCCCCCC(=O)Oc1cc(C)cc(C)c1C(C)(C)CC(=O)Oc1ncc(F)c(N)n1 |  | < 5 |  |
| 64 (≈ 112 µM) | 32 (≈ 56 µM) | 16 (≈ 28 µM) | 8 (≈ 14 µM) | > 512 | 128 (≈ 224 µM) | 16 (≈ 28 µM) | 8 (≈ 14 µM) |  |  | CCCCCCCCCCCCCCCC(=O)Oc1cc(C)cc(C)c1C(C)(C)CC(=O)Oc1ncc(F)c(N)n1 |  | < 5 |  |
| 16 (≈ 34.8 µM) | 8 (≈ 17.4 µM) | 8 (≈ 17.4 µM) | 2 (≈ 4.35 µM) | 128 (≈ 279 µM) | 32 (≈ 69.6 µM) | 4 (≈ 8.7 µM) | 4 (≈ 8.7 µM) |  |  | CCCCCCCC(=O)Oc1cc(C)cc(C)c1C(C)(C)CC(=O)Oc1ncc(F)c(N)n1 |  | < 5 |  |
| 16 (≈ 32.8 µM) | 8 (≈ 16.4 µM) | 8 (≈ 16.4 µM) | 4 (≈ 8.2 µM) | 256 (≈ 525 µM) | 32 (≈ 65.6 µM) | 8 (≈ 16.4 µM) | 4 (≈ 8.2 µM) |  |  | CCCCCCCCCC(=O)Oc1cc(C)cc(C)c1C(C)(C)CC(=O)Oc1ncc(F)c(N)n1 |  | < 5 |  |
| 2 (≈ 15.5 µM) | 0.5 (≈ 3.87 µM) | 1 (≈ 7.75 µM) | 0.5 (≈ 3.87 µM) | > 512 | 1 (≈ 7.75 µM) | 1 (≈ 7.75 µM) | 2 (≈ 15.5 µM) |  |  | Nc1nc(=O)[nH]cc1F [FLUCYTOSINE] |  |  |  |

More lines, now with the values behind:

| Compound | MIC (Diutina rugosa) [µg/mL] | MIC [2] [µg/mL] | MIC (Candida albicans [3]) [µg/mL] | MIC (Nakaseomyces glabratus) [µg/mL] | MIC (Pichia kudriavzevii) [µg/mL] | MIC (Kluyveromyces marxianus) [µg/mL] | MIC (Debaryomyces hansenii) [µg/mL] | MIC (Candida parapsilosis) [µg/mL] | Drug uptake [5] | Drug uptake [6] | Activity (Candida albicans [1]) | hemolysis at 0.5 h [4] [%] | HC50 at 0.5 h [7] [µg/mL] |
| --- | --- | --- | --- | --- | --- | --- | --- | --- | --- | --- | --- | --- | --- |
| CCCCN1C(=O)c2cccc3c(NCCNC(=O)CC(C)(C)c4c(C)cc(C)cc4OC(C)=O)ccc(c23)C1=O |  |  |  |  |  |  |  |  |  |  | inactive |  |  |
| CCCCCCCCCCCCCC(=O)Oc1cc(C)cc(C)c1C(C)(C)CC(=O)NCCNc1ccc2c3c(cccc13)C(=O)N(CCCC)C2=O |  |  |  |  |  |  |  |  |  |  | inactive |  |  |
| CCCCCCCCCC(=O)Oc1cc(C)cc(C)c1C(C)(C)CC(=O)NCCNc1ccc2c3c(cccc13)C(=O)N(CCCC)C2=O |  |  |  |  |  |  |  |  |  |  | inactive |  |  |
| CCCCCCCCCCCC(=O)Oc1cc(C)cc(C)c1C(C)(C)CC(=O)NCCNc1ccc2c3c(cccc13)C(=O)N(CCCC)C2=O |  |  |  |  |  |  |  |  |  |  | inactive |  |  |
| CCCCCCCCCCCCCCCCCC(=O)Oc1cc(C)cc(C)c1C(C)(C)CC(=O)NCCNc1ccc2c3c(cccc13)C(=O)N(CCCC)C2=O |  |  |  |  |  |  |  |  |  |  | inactive |  |  |
| CCCCCCCC(=O)Oc1cc(C)cc(C)c1C(C)(C)CC(=O)NCCNc1ccc2c3c(cccc13)C(=O)N(CCCC)C2=O |  |  |  |  |  |  |  |  | Active | Active | inactive |  |  |
| C[C@@H]1[C@H](O)[C@@H](C)/C=C/C=C/C=C/C=C/C=C/C=C/C=C/[C@H](O[C@@H]2O[C@H](C)[C@@H](O)[C@H](N)[C@@H]2O)C[C@@H]2O[C@](O)(C[C@@H](O)C[C@@H](O)[C@H](O)CC[C@@H](O)C[C@@H](O)CC(=O)O[C@H]1C)C[C@H](O)[C@H]2C(=O)O [AMPHOTERICIN B] |  |  |  |  |  |  |  |  |  |  |  |  | 3.46 |
| CCCCCCCCCCCCCCCC(=O)Oc1cc(C)cc(C)c1C(C)(C)CC(=O)NCCNc1ccc2c3c(cccc13)C(=O)N(CCCC)C2=O |  |  |  |  |  |  |  |  |  |  | inactive |  |  |
